Assay results reported in article PMC8545458 (Cell reports, 2021).
pEC50: −log10 of the molar value.

Legend:
[1] = tested on: SH-SY5Y human neuroblastoma cells stably expressing GLuc-SERCaMP; experiment: GLuc-SERCaMP assay; type: cell-based; details: 4 h, read-out: EC50, GLuc-SERCaMP secretion in response to thapsigargin
[2] = tested on: Sprague-Dawley rats; details: for Bederson’s neurological score: rat, intracerebroventricular 15 min prior to 60 min MCAo, vs vehicle
[3] = CD-1 mice; value for 686 in brain
[4] = tested on: C57Bl/6J male mice on high fat diet; experiment: Metabolic testing in Diet Induced Obese; details: DIO mice, 12 mg/kg i.p. daily; for fasting insulin / insulin resistance index (HOMA-IR): vs vehicle
[5] = tested on: UPRE-NLuc reporter in SH-SY5Y cells; experiment: UPRE luciferase reporter assay; type: cell-based, human; details: compound pre-treatment, then 100 nM thapsigargin
[6] = tested on: SH-SY5Y-GLuc-SERCaMP cells; experiment: Oxygen-glucose deprivation; type: cell-based, human; details: 16 h hypoxia plus 24 h normoxia; for cell attachment and viability after OGD: drugs added at beginning of OGD
[7] = tested on: SH-SY5Y cells transfected with GLuc-ERS constructs; experiment: GLuc-ERS; type: cell-based, human; details: 20 μM
Procedure, shortened: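 SH-SY5Y cells are reverse-transfected with GLuc-ERS reporter constructs: 5 × 10^4 cells are plated onto the transfection complexes in antibiotic-free medium and grown 48 h. OGD is 16 h hypoxia plus 24 h normoxia, with the test compound added at the start of OGD. GLuc is assayed in medium and lysates with coelenterazine. The secretion index is extracellular/intracellular GLuc. n=9–15 wells.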

[8] = tested on: SH-SY5Y cells; experiment: Endogenous SERCaMPs; type: cell-based, human; details: 20 μM
Procedure, shortened: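 SH-SY5Y cells were seeded at 5×10^4 cells/well in 96-well plates and given 16 h hypoxia plus 24 h normoxia with test compound (20 μM). At reperfusion, medium was fully exchanged to phenol red-free, serum-free esterase buffer (NaCl, KCl, MgCl2, CaCl2, glucose, 20 mM HEPES), collected 8 h later, and mixed 1:1 with 100 μM fluorescein […] substrate ([…]). Fluorescence (ex 465/em 528) was read after 1 h. n=24 wells; two-way ANOVA.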

[9] = tested on: INS-1 832/13 pTetR TO shWfs1 cells; experiment: Wolfram caspase 3/7 assay; type: cell-based, rat; details: compounds and doxycycline for 48 h
[10] = tested on: primary human skeletal muscle cells; experiment: Human skeletal muscle exodosis assay; type: cell-based; details: 30-minute pre-treatment; 100 nM thapsigargin, 8 h
Procedure, shortened: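 Primary human myoblasts are grown in DMEM (4.5 g/L glucose) at 37°C and 5.5% CO2. They are plated at 7.3×10^3 cells/well on 3 mg/ml Matrigel-coated 96-well plates. Medium is sampled 4–8 h after thapsigargin. Secreted GLuc-SERCaMP is read as luminescence 8 h after 100 nM thapsigargin, after injecting 8 μM coelenterazine into 5 μl medium. n=11–12 wells per concentration.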

[11] = tested on: ER calcium store in SH-SY5Y cells; experiment: GCaMPer ER calcium assay; type: cell-based, human; details: 16 hour pre-treatment; 50 nM thapsigargin, 30 min
[12] = tested on: BiP/GRP78 protein levels in SH-SY5Y-SERCaMP cells; experiment: BiP immunoblot; type: cell-based, human; details: 30 μM compounds 16 h prior to 4 h 100 nM thapsigargin
[13] = tested on: BiP, ERdj4, and ASNS mRNA in SH-SY5Y cells; experiment: ER stress response transcriptional analysis; type: cell-based, human; details: 30 μM compounds 16 h prior to 4 h 100 nM thapsigargin
Procedure, shortened: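 SH-SY5Y cells were plated at 2.5×10^5 cells/500 μl in 24-well plates. Test compound (30 μM) was given 16 h before a 4 h exposure to 100 nM thapsigargin. Total RNA was isolated with on-column DNA digestion, and 0.5 μg was reverse-transcribed with cDNA diluted 1:20. BiP reports the ATF6 arm. Data are 2^-ddCq (n=6) versus thapsigargin only, by one-way ANOVA with Dunnett's test.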

[14] = tested on: SH-SY5Y-GLuc-SERCaMP cells; experiment: SERCaMP assay, acute treatment paradigm; type: cell-based, human; details: 30 μM compound; 200 nM thapsigargin; measured 8 h after thapsigargin
[15] = tested on: SH-SY5Y cells stably expressing a constitutively secreted GLuc (SH-SY5Y-GLuc); experiment: SH-SY5Y-GLuc counterscreen; type: cell-based, human; details: 19 h treatment
Procedure, shortened: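 The counterscreen used SH-SY5Y cells expressing untagged, constitutively secreted Gaussia luciferase in 1536-well plates. Cells were exposed to test compound for 19 h, and GLuc was read from the medium. The ER-to-Golgi transport blocker brefeldin A (19 h) was titrated on each of eight plates as a control (n=2 per concentration).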

[16] = 16 h hypoxia plus 24 h normoxia

SMILES	Bederson’s neurological score [2]	UPRE-NLuc activation [5]	GLuc-SERCaMP secretion after OGD [6]	cell attachment and viability after OGD [6]	caspase 3/7 activation associated with Wfs1 knockdown [9]	GLuc-SERCaMP release in primary human skeletal muscle cells [10]	effect on ER calcium (GCaMPer fluorescence) [11]	SERCaMP release, compound added 30 min pre- to 2 hours post-thapsigargin [14]	SERCaMP release, compound added 4 hours post-thapsigargin [14]	other results
C/C=C(/C)C(=O)O[C@H]1C(C)=C2[C@H]([C@@H]1OC(=O)CCCCCCC)[C@@](C)(OC(C)=O)C[C@H](OC(=O)CCC)[C@@]1(O)[C@H]2OC(=O)[C@@]1(C)O [Thapsigargin]	–	–	–	–	–	–	–	–	–	pEC50 [1]: 6.95
CC(C)C[C@H]1C(=O)N2CCC[C@H]2[C@]2(O)O[C@](NC(=O)[C@@H]3C=C4c5cccc6c5c(c(Br)n6C(=O)C5CC5)C[C@H]4N(C)C3)(C(C)C)C(=O)N12.Cl [analog 686, (6aR,9R)-5-bromo-4-(cyclopropanecarbonyl)-N-((2R,5S,10aS,10bS)-10b-hydroxy-5-isobutyl-2-isopropyl-3,6-dioxooctahydro-8H-oxazolo[3,2-a]pyrrolo[2,1-c]pyrazin-2-yl)-7-methyl-4,6,6a,7,8,9-hexahydroindolo[4,3-fg]quinoline-9-carboxamide, HCl]	significant reduction	–	–	–	–	–	–	–	–	reduction of infarction volume compared with bromocriptine ([2]; rat MCAO): more effective than bromocriptine; metabolic conversion to the parent bromocriptine molecule [3]: < 1%
CC(C)C[C@H]1C(=O)N2CCC[C@H]2[C@]2(O)O[C@](NC(=O)[C@@H]3C=C4c5cccc6c5c(c(Br)n6C(=O)NC5CC5)C[C@H]4N(C)C3)(C(C)C)C(=O)N12.Cl [analog 688, (6aR,9R)-5-bromo-N4-cyclopropyl-N9-((2R,5S,10aS,10bS)-10b-hydroxy-5-isobutyl-2-isopropyl-3,6-dioxooctahydro-8H-oxazolo[3,2-a]pyrrolo[2,1-c]pyrazin-2-yl)-7-methyl-6a,7,8,9-tetrahydroindolo[4,3-fg]quinoline-4,9(6H)-dicarboxamide, HCl]	significant reduction	–	–	–	–	–	–	–	–	change in body weight following the first week of injections [4]: did not show; cumulative caloric intake and energy expenditure during the three weeks of treatment [4]: did not show; fasting glucose levels at 4 hours [4]: reduced fasting glucose levels; food intake at the end of the second and third week of injections [4]: did not show; fasting insulin [4]: reduced; insulin resistance index (HOMA-IR) [4]: reduced; metabolic conversion to the parent bromocriptine molecule [3]: no detectable conversion
CC(C)C[C@H]1C(=O)N2CCC[C@H]2[C@]2(O)O[C@](NC(=O)[C@@H]3C=C4c5cccc6[nH]c(Br)c(c56)C[C@H]4N(C)C3)(C(C)C)C(=O)N12 [bromocriptine]	significant reduction	diminished UPRE-NLuc activation	decreased GLuc-SERCaMP secretion	improved cell attachment and viability	reduced caspase 3/7 activation	partially attenuated GLuc-SERCaMP release	stabilizing effect on ER calcium	inhibited SERCaMP release	inactive	thapsigargin-induced release of GLuc-ERS reporter proteins ([7]; 30 min pre-treatment, 200nM thapsigargin 8 h): broadly inhibited thapsigargin-induced release of the reporter proteins; OGD-induced release of GLuc-ERS reporter proteins [7, 16]: broadly reduced the OGD-induced release of the reporter proteins; thapsigargin-induced secretion of PDI, MANF, and carboxylesterases ([8]; 0.5 h before or 1 h following 200 nM thapsigargin): reduced thapsigargin-induced secretion of all three proteins; OGD-induced release of carboxylesterases [8, 16]: decreased; change in body weight following the first week of injections [4]: significant decrease in body weight; cumulative caloric intake and energy expenditure during the three weeks of treatment [4]: significantly higher; fasting glucose levels at 4 hours [4]: reduced fasting glucose levels; food intake at the end of the second and third week of injections [4]: elevated; glucose excursion AUC in glucose tolerance tests [4]: reduced the glucose excursion AUC; fasting insulin [4]: reduced; insulin resistance index (HOMA-IR) [4]: reduced; BiP/GRP78 protein levels [12]: reduced thapsigargin-induced accumulation; BiP mRNA levels [13]: reduced expression of BiP
C[C@@H]1C[C@@H]([C@H](O)CC2CC(=O)NC(=O)C2)C(=O)[C@@H](C)C1 [cycloheximide]	–	–	–	–	–	–	–	–	–	activity in the SH-SY5Y-GLuc counterscreen [15]: inhibitory activity
O=C1CN(/N=C/c2ccc(-c3ccc([N+](=O)[O-])cc3)o2)C(O)=N1 [dantrolene]	–	inactive	decreased GLuc-SERCaMP secretion	improved cell attachment and viability	–	partially attenuated GLuc-SERCaMP release	–	inhibited SERCaMP release	inactive	–
COc1ccc2c(c1)[C@]13CCCC[C@@H]1[C@H](C2)N(C)CC3 [dextromethorphan]	–	diminished UPRE-NLuc activation	–	–	–	partially attenuated GLuc-SERCaMP release	no effect	inhibited SERCaMP release	inactive	–
COc1ccc([C@@H]2Sc3ccccc3N(CCN(C)C)C(=O)[C@@H]2OC(C)=O)cc1 [diltiazem]	–	inactive	decreased GLuc-SERCaMP secretion	improved cell attachment and viability	reduced caspase 3/7 activation	partially attenuated GLuc-SERCaMP release	no effect	inhibited SERCaMP release	inactive	–
COc1ccc(CCN(C)CCCC(C#N)(c2ccc(OC)c(OC)c2)C(C)C)cc1OC (stereo not drawn) [verapamil]	–	diminished UPRE-NLuc activation	–	–	reduced caspase 3/7 activation	partially attenuated GLuc-SERCaMP release	–	inhibited SERCaMP release	inactive	BiP mRNA levels [13]: reduced expression of BiP
